Compound activity as filed in PubChem.
CendR NRP1 mod: alters CendR peptide binding to human NRP-1; FAM-RPARPAR peptide binding to NRP-1, fluorescence polarization; inhibition, % at 25 µM; AID 602438; 360,000 compounds, 0.85% hits;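 active means inhibition or corrected inhibition above about 18%, plus a signal ratio from 0.5 to 1.5, limit read from the data, passing the limit was not always enough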
ASAP1 GAP inh: ASAP1 ArfGAP inhibition | ASAP1-stimulated ARF1 GTP hydrolysis, GDP FP detection | inhibition, % at 16.5 µM | 360,000 compounds, 0.19% hits | AID 624377; in the data active means inhibition above about 25%
Target sequence (Q9ULH1 325-724 limits assumed): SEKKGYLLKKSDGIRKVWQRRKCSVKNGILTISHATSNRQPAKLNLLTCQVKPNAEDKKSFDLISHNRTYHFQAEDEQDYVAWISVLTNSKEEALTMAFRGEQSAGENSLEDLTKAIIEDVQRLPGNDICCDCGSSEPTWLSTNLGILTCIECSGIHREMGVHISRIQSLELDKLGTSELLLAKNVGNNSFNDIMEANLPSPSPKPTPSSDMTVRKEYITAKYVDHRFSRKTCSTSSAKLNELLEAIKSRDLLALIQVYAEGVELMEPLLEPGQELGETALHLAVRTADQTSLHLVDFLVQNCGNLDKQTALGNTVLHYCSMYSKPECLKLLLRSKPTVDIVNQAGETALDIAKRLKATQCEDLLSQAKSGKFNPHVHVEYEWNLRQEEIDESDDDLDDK
ARFGAP1 inhibitor: inhibits rat ARF GTPase activating protein 1 | Q62848 | Arfgap1-stimulated ARF1 GTP hydrolysis, GDP FP detection | inhibition, % at 16.5 µM | 360,000 compounds, 0.26% hits;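 active means inhibition above a per-plate limit, mean inhibition of low control wells plus 3 SD, cut at about 25% in these data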
Target sequence (Q62848 1-136 limits assumed): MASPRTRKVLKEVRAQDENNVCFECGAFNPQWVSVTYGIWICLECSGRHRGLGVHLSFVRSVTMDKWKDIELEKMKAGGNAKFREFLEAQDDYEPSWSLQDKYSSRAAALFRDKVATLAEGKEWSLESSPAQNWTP
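Repeats: one replicate per compound; assay system: rat Arfgap1 catalytic domain, aa 1-136; times: enzyme reaction 120 min at 25 °C after 20 min preincubation; detection: FP of antibody-bound GDP Alexa 633 tracer, ex 620/em 688 nm; benchmarks: high control wells lacking Arfgap1, low control full reaction with DMSO; reagent: human ARF1(Δ1-17)-GTP substrate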
Exocytosis inh: lytic granule exocytosis inhibition | 360,000 compounds, 0.66% hits | AID 651702 | TALL-104 LAMP-1 surface exposure, flow cytometry; cells stimulated with thapsigargin and PMA | inhibition, % at 10 µM;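 active means inhibition above about 55%, limit read from the data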
V-ATPase pHluor: regulators of yeast V-ATPase proton transport. S. cerevisiae, pHLuorin cytosolic pH fluorescence. response, % at 10 µM. 350,000 compounds, 0.37% hits. AID 504577; in the data active means response mostly above about 7.3%, no sharp cut-off; inactive means mostly below about 5.4%; further: actives read high
ASAP1 GAP conf: ASAP1 inhibition confirmed; shares compounds with ASAP1 GAP inh; ASAP1-stimulated Arf1 GTPase, GDP fluorescence polarization; inhibition, % at 16.5 µM; 620 compounds, 37% hits; AID 624431;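 active means mean inhibition over triplicates exceeds the hit threshold derived for the earlier primary screening run, cut at about 25% in these data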
Hits are given with their value; . = inactive; / = no result given. In the library only some 2.2% were active in any assay of this set; here they are far more common.

SMILES | CendR NRP1 mod | ASAP1 GAP inh | ARFGAP1 inhibitor | Exocytosis inh | V-ATPase pHluor | ASAP1 GAP conf
O=[N+]([O-])c1cccc(COc2ccc(CO)cc2)c1 | / | . | . | / | / | /
CC1CCCCN1C(=O)COC(=O)c1cc([N+](=O)[O-])ccc1N1CCOCC1 (centres undefined) | . | 29.4 | . | . | . | .
Cc1[nH]nc2c1C(c1cccc(C(F)(F)F)c1)N(Cc1ccccc1)C2=O (centres undefined) | / | . | . | / | / | /
COc1cccc(CN2CCN(Cc3cc(OC)c(OC)c(OC)c3)CC2)c1OC | . | . | . | . | . | /
C#CCN1CC(COc2ccccc2)Oc2cccc(Oc3ccc(C(C)C)cc3)c2S1(=O)=O (centres undefined) | / | . | . | / | / | /
CCCCCCC12Cc3cc(OC)c(OC)cc3C(O1)c1c(cc(C)oc1=O)O2 (centres undefined) | / | . | . | / | / | /
COc1ccccc1NS(=O)(=O)c1ccc(C)c(C(=O)Nc2cc(C)on2)c1 | . | 26.0 | . | . | . | .
COc1ccc(C2CC(=O)C(c3ccc(F)cc3)=CN2Cc2ccccc2)cc1 (centres undefined) | / | . | . | / | / | /
Cc1ccc(NC(=O)CSc2ncccc2C(=O)Oc2cccc([N+](=O)[O-])c2)cc1Cl | . | 44 | . | . | . | 39
C=CCN(C/C(=N\O)c1sc(C(=O)OCC)nc1C)c1cccc(Br)c1 | . | 26 | . | . | . | .
COc1cc(NC(=O)Cc2ccccc2)ccc1NC(=O)Cc1ccccc1 | . | 29.5 | . | . | . | .
Cc1ccc(C(=O)Nc2cccc(NC(=O)c3ccc(C)c([N+](=O)[O-])c3)n2)cc1[N+](=O)[O-] | . | 28 | . | . | . | 28
CS(=O)(=O)c1ccc(S(=O)(=O)NCC2CCN(C(=O)C(=O)c3cc4ccccc4o3)CC2)cc1 | / | . | . | / | / | /
CC(C)(C)C(=O)Nc1ccc(Sc2ccc([N+](=O)[O-])cc2)cc1 | . | . | . | . | . | /
O=C(Nc1cccc2c1CCCC2)c1cc(C2CCCCN2C(=O)c2cccs2)on1 (centres undefined) | . | . | . | . | / | /
OC[C@@H]1CN(Cc2ccc(-c3ccccc3)cc2)C[C@H](n2cnc3c(N4CCOCC4)ncnc32)O1 | . | . | . | . | / | /
Cc1noc(C)c1CSCC(=O)NCCN1C(=O)S/C(=C\c2ccccc2F)C1=O | . | . | . | . | . | /
COC(=O)c1c(-c2ccc(OC)cc2)c2c(c3c4cc(OC)ccc4n(C(=O)c4ccccc4)c13)C(=O)N(C)C2 | / | . | . | / | / | /
Cc1c(O)ccc(/C=N/Nc2nc(-c3cccnc3)nc3ccccc23)c1O | . | 26.6 | . | . | . | .
COc1cc2nc(NCCCN3CCN(C)CC3)n3nc(-c4ccccc4)nc3c2cc1OC | . | 36.4 | . | . | . | .
CC(NC(=O)c1ccc(CS(=O)(=O)c2ccc(Cl)cc2)o1)c1ccc2c(c1)OCCO2 (centres undefined) | . | 27 | . | . | . | .
Cc1ccc(S(=O)(=O)N2CCCCC2)cc1NC(=O)COC(=O)C1(C)CC1(Cl)Cl (centres undefined) | . | . | . | . | . | /
CC(=O)NCCNc1nc2cc(-c3ccccc3)sc2c(=O)n1C | . | 28.0 | . | . | / | .
COC(=O)[C@H](Cc1ccccc1)N1C[C@@H](N2CCC[C@H]2C)CS1(=O)=O | / | . | . | / | / | /
Cc1ccc(S(=O)(=O)N(CC2CO2)c2cc(Cl)ccc2Cl)cc1 (centres undefined) | . | 28 | . | . | . | .
SMILES | CendR NRP1 mod | ASAP1 GAP inh | ARFGAP1 inhibitor | Exocytosis inh | V-ATPase pHluor | ASAP1 GAP conf
C[C@H]1NS(=O)(=O)c2cccc(Cl)c2O[C@@H]1c1ccccc1 | / | . | . | / | / | /
O=C(Nc1cccc(CNCCc2c[nH]c3ccccc23)c1)c1ccccc1Cl | . | 29 | . | . | . | .
CC(Sc1ccc(Cl)cc1)C(=O)N(C)CC(=O)Nc1ccc(N2CCOCC2)cc1 (centres undefined) | . | . | . | . | . | /
NS(=O)(=O)c1ccc(CCNC(=O)CCNS(=O)(=O)c2ccccc2C(F)(F)F)cc1 | . | . | . | . | . | /
O=C(c1cccc(S(=O)(=O)N2CCCC2)c1)N1CCCc2ccccc21 | . | . | . | . | . | /
CC1=C(SCc2ccccc2)C(=O)c2ccccc2C1=O | . | 32 | . | . | . | .
COCCNC(=S)N/N=C/c1c2ccccc2cc2ccccc12 | . | . | . | . | . | /
Cc1noc(C)c1COc1ccc(C(=O)OCC(=O)NCc2ccccc2Cl)cc1 | . | 28.2 | . | . | . | .
CCCCc1c(-c2ccccc2OC)ncn1C(C)c1ccc(Cl)cc1 (centres undefined) | / | . | . | / | / | /
NS(=O)(=O)c1ccc(CCNc2nc3c(-c4cccc(F)c4)nnn3c3ccccc23)cc1 | . | 55 | . | . | . | 88
CCC(C)C(NC(=O)c1ccccc1NC(=O)c1ccc(OC)cc1)C(=O)NCc1ccco1 (centres undefined) | . | . | . | . | . | /
O=C(Cc1ccccc1)O/N=C1\CCCc2ccccc21 | . | 26 | . | . | . | .
Cn1cc(SCC(=O)NC2CCCCC2)c2ccccc21 | . | 27 | . | . | . | .
O=C(Nc1ccccc1)[C@@H]1CC=C[C@@H]2CCN(Cc3ccccc3)C(=O)[C@@H]21 | . | . | . | . | . | /
CCc1ccc(CCOc2ccc(CC3SC(=O)NC3=O)cc2)nc1 (centres undefined) | . | 25.1 | . | . | . | .
Nc1nc2c(ncn2[C@@H]2O[C@H](CNCc3ccc4ncccc4c3)[C@@H](O)[C@H]2O)c(=O)[nH]1 | . | . | . | . | / | /
O=C(NC1CCCC1)[C@@H]1CCCN1C(=O)[C@@H](NS(=O)(=O)c1ccc(F)cc1F)C1CCCCC1 | / | . | . | / | / | /
COc1ccc(C(C[N+](=O)[O-])c2c(C)[nH]n(-c3ccccc3)c2=O)cc1 (centres undefined) | . | 30 | 25 | . | . | .
CC(=O)Nc1ccc(Sc2ccc([N+](=O)[O-])o2)cc1 | . | 31 | . | . | . | .
N#Cc1ncc(Cc2ccccc2)nc1C#N | . | . | . | . | . | /
CS(=O)(=O)Nc1ccc(-c2ccc(/C=C3\SC(N)=NC3=O)o2)cc1 | . | 30 | . | . | . | 62
N/C(=N\N=C\c1ccnc2ccccc12)SC1CC(=O)N(c2ccc(Br)cc2)C1=O (centres undefined) | . | 61 | . | . | . | 88
Cc1cc(C)n(/N=C/c2ccco2)c(=O)c1C#N | . | 25 | . | . | . | .
COc1ccc(-c2cccc(C3CC=CC4C3C(=O)N(Cc3ccccc3)C4c3ccc(C(F)(F)F)cc3)c2)cc1 (centres undefined) | . | . | . | . | . | /
CNC(=S)N(CCc1c(C)[nH]c2ccc(C)cc12)Cc1cccs1 | . | 26 | . | . | . | .
Cc1[nH]c2ccccc2c1CC(=O)Nc1ccc(Nc2cccnc2)c(Br)c1 | / | 27 | . | / | / | .
Cn1c(SCC(=O)NC2CCCC2)nc2c(c1=O)SCC2 | . | 28 | . | . | . | .
Cc1cccnc1C1=NOC(Cc2ccccc2)C(=O)N1Cc1ccccc1F (centres undefined) | . | 26 | . | . | / | .
